In publication PMC7413021 (The Journal of nutritional biochemistry, 2016):

Experiment: Measurement of phenolics in plasma
Format: in vivo
Details: 2 months old male mice fed diet containing 25% dried plum for 4 weeks
Outline: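 Male C57Bl/6 mice, 2 months old, fed control AIN-93G or diet with 25% test material for 4 weeks (n=8/group). At euthanasia, blood was drawn into lithium-heparin tubes and spun at 6500 rpm for 10 min at 4°C. Plasma was acidified 4:1 with 1% ascorbic acid in saline, purged with nitrogen and stored at −80°C. Quercetin glycosides and caffeic and gallic acid derivatives were profiled by LC/TOF-MS.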

## COc1cc(CCC(=O)O)ccc1O[C@@H]1O[C@H](C(=O)O)[C@@H](O)[C@H](O)[C@H]1O [Dihydroferulic acid 4-O-glucuronide]
  plasma concentration, CMin: 3270 nM
  plasma concentration, Caverage: 4990 ± 440 nM

## COc1ccc(CCC(=O)O)cc1O[C@@H]1O[C@H](C(=O)O)[C@@H](O)[C@H](O)[C@H]1O [Dihydroisoferulic acid 3-O-glucuronide]
  plasma concentration, CMin: 420 nM
  plasma concentration, Caverage: 1390 ± 310 nM

## COc1cc(/C=C/C(=O)O)ccc1O[C@@H]1O[C@H](C(=O)O)[C@@H](O)[C@H](O)[C@H]1O [Ferulic acid 4-O-glucuronide]
  plasma concentration, CMin: 1100 nM
  plasma concentration, Caverage: 3060 ± 450 nM

## COc1ccc(/C=C/C(=O)O)cc1O[C@@H]1O[C@H](C(=O)O)[C@@H](O)[C@H](O)[C@H]1O [Isoferulic acid 3-O-glucuronide]
  plasma concentration, CMin: 20 nM
  plasma concentration, Caverage: 800 ± 210 nM
